Hit rate of the full screen: of about 62,000 compounds, about 130 (0.21%) were called active.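 How the source made its calls: active means inhibition above the mean of all tested compounds plus 3 SD (cut at about 40% in these data); inactive means the rest.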 The full list was thinned out, with actives kept by preference.
Experiment: inhibitors of PMA/ionomycin-induced NF-kB reporter, primary screen, antigen receptor NF-kB inhibitor project, cell-based, HEK-293 luciferase reporter, luminescence (AID 465);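 further: 0% = stimulated DMSO wells and 100% = 10 µM reference inhibitor 5653914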
Conditions: HEK-293 NF-kB luciferase reporter, at 3 µM, stronger effect = higher value
In short: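 Timing: 1 h pretreatment, 16 h stimulation, 37 °C; system: HEK-293 cells with stable firefly luciferase reporter driven by four HIV NF-kB elements; doses: 3 µM once, 0.30% DMSO; measured by: luciferase luminescence; control set: DMSO and 10 µM reference inhibitor; repeats: single test; reagent: PMA plus ionomycin mix as NF-kB-activating stimulus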

inhibition, inactive:
Fc1ccc(Cn2nnnc2C(c2cccs2)N2CCCCCC2)cc1 (configuration not stated) 9.2%
C=CCNC(=O)c1cc(-c2ccccc2O)on1 -6.4%
CC1=CC(C)(C)N(C(=O)CSc2nccn2C)c2cc(C)ccc21 0%
CCOC(=O)N1CCC(NC(=O)Cn2cc3c(n2)CCCCC3)CC1 17.8%
N#CCCn1cnc2ccccc21 13.5%
CCOC(=O)CNC(=O)c1nn(-c2cccc(OC)c2)c(=O)c2ccccc12 5.1%
CCCN1C2=C(C(=O)CCC2)C(c2ccc(O)c(Br)c2)C2=C1CCCC2=O -2.4%
Nc1ccc(SCCN2C(=O)c3ccccc3C2=O)cc1 6.7%
Cn1nnnc1SCC(=O)N1CCN(Cc2ccccc2)CC1 10.7%
CS(=O)(=O)N1CCN(C(=O)Cc2ccccc2)CC1 5.7%
CCN(CC)CCNC(=O)Cn1cnc2sc(C)c(S(=O)(=O)N3CCOCC3)c2c1=O 4.3%
CCCCC(=O)Nc1cc(C)c2c(=O)oc3ccccc3c2n1 2.7%
O=P(O)(CN1CCCCC1)CN1CCCCC1 4.4%
CC(=O)Nc1cc(C(=O)O)ccc1S(=O)(=O)c1ccc(Cl)cc1 15%
O=C(c1cccc(C(=O)N2CCc3ccccc32)n1)N1CCc2ccccc21 1.5%
CCOC(=O)Cc1csc(NC(=O)CN(C)S(=O)(=O)c2ccc3c(c2)CCC(=O)N3)n1 0.2%
COC(=O)NC1(C(F)(F)F)NC(=O)N(C2CCCCC2)C1=O (configuration not stated) 9.8%
Cc1ccc2nc(S(=O)(=O)O)[nH]c2c1 13.2%
O=C(O)c1cccc2c1C(=O)N(C1CCCCC1)C2 8.4%
O=C(Cc1c(F)cccc1Cl)N1CCN(C(=O)c2ccco2)CC1 10.7%
O=C(CN1C(=O)NC2(CCCCC2)C1=O)NCCC1=CCCCC1 17.4%
CCC1=C/C(=C\c2ccc3c(c2)OCO3)C(=O)S1 21.2%
Cn1c(NC(=O)c2ccc3c(c2)OCO3)cc(=O)n(C)c1=O -1.2%
CCC1Oc2ccc(Cl)cc2N(CC(=O)O)C1=O (configuration not stated) 10.2%
O=C(NCc1ccco1)c1cc2sccc2n1Cc1ccc(F)cc1 19.8%
O=C(C(NS(=O)(=O)c1cccc2nsnc12)c1ccccc1)N1CCN(c2ccccn2)CC1 (configuration not stated) 10.9%
COc1ccc(CCn2c(=N)c(C(=O)NCc3ccco3)cc3c(=O)n4cccc(C)c4nc32)cc1 7.9%
Cc1[nH]c2ccc(S(N)(=O)=O)cc2c1C 14.3%
CC1(C)NC(=O)N(CCOc2cccc(Oc3ccccc3)c2)C1=O 21.8%
CCCCNc1nc2ccccc2nc1NS(=O)(=O)c1cccs1 3.3%
COc1ccc(-c2nnc(SC(=O)N3c4ccccc4Sc4ccccc43)o2)cc1 9.5%
COC(=O)c1ccc(NC(=O)CN(c2ccc(C)cc2)S(=O)(=O)c2c(C)n[nH]c2C)cc1 21.2%
COC(=O)[C@H](C)NC(=O)Nc1ccc(OC(F)(F)F)cc1 11.6%
Cc1ccc(-c2cc(C(F)(F)F)n3nc(C(=O)N4CCCC4)cc3n2)cc1 13.3%
O=C(NCCCN1CCN(C2CCCCC2)CC1)Nc1ccccc1C(F)(F)F 7.8%
COc1ccc2c(c1)CCc1c(C(=O)Nc3c(C)n(C)n(-c4ccccc4)c3=O)noc1-2 23.3%
COc1cc(OC)cc(C(=O)Nc2ncc3c(n2)CC(C)(C)CC3=O)c1 18.8%
NC(=O)C1CC=CCC1C(=O)OCC(Cl)=C(Cl)Cl (configuration not stated) 0.1%
COc1ccccc1NC(=O)CN1CCN(S(=O)(=O)c2ccc(Br)cc2)CC1 4.2%
Cc1ccnc(N2CCN(C(=O)CSc3nc4ccccc4nc3N3CCCCC3)CC2)c1 5.5%
Cc1ccc(-c2noc(CCC(N)=O)n2)cc1 19.8%
COC(=O)c1ccc2c(=O)n(CC3CCCO3)c(=S)[nH]c2c1 (configuration not stated) 12.2%
CC1CCCCC1NC(=O)CCS(=O)(=O)c1cccc2nonc12 (configuration not stated) 10.9%
O=C(NCc1ccco1)C1CCCN(S(=O)(=O)c2cccc3nonc23)C1 (configuration not stated) 0.7%
Cc1cc(C(=O)COC(=O)c2cccs2)c(C)n1-c1c(C)n(C)n(-c2ccccc2)c1=O 20%
C(=C\c1ccccc1)/CSc1nnc(-c2cccnc2)n1Cc1ccco1 11.5%
O=C(Nc1cnccn1)c1cccnc1 14.9%

From PubChem BioAssay AID465 (The Scripps Research Institute Molecular Screening Center, 2006)
